Experimental findings from PubChem BioAssay are described below.

Each structure is given as a SMILES string. Active and inactive are the calls of the source.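 Rule for the calls: active = growth inhibition above 25% in both replicates, a cutoff set 3 SD above the mean; inconclusive = above 25% in only one replicate; inactive = the rest.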

The assay can be described thus: OD615 S. cerevisiae growth inhibition, permissive medium, pilot counter-assay, permissive growth control for S. cerevisiae lifespan shortening project (AID 705). Conditions: OD615, 24 h, at 10 µM, hits give high values. An outline of the steps:
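System: S. cerevisiae with engineered DeaD lifespan system. Medium: SC raffinose/galactose permissive medium. Doses: single compound dose of 10 µM, 0.25% DMSO final. Schedule: 24 h exposure, 30 °C. Measured by: OD615 turbidity read. Read-out: growth inhibition.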
With `COc1ccc2cc(CCNC(=O)C3CCCC3)c(=O)[nH]c2c1`, the growth inhibition is -6.89% (inactive).

As to `Cc1cc(C(=O)CN2CC(C)OC(C)C2)c(C)n1-c1ccccc1` (stereo not drawn), the growth inhibition was 0.61% (inactive).

With `Cc1ccc2oc(=O)c3cc(C(=O)NCc4ccco4)sc3c2c1`, the growth inhibition is -8.27% (inactive).

`C1CCc2c(nc3nnnn3c2N2CCOCC2)C1`: the growth inhibition was -0.9% (inactive).

On to `Cc1ccc(C(=O)NCc2ccc(Cl)c(Cl)c2)o1`, for which the growth inhibition is -3.73% (inactive).

Take `O=C(NC1CCN(C(=O)N2c3ccccc3Sc3ccccc32)CC1)c1ccco1`: the growth inhibition was -3.83% (inactive).

Regarding `O=C(O)CCC(C(=O)O)n1c(O)c(C2=c3ccccc3=NC2=O)sc1=S` (stereo not drawn), the growth inhibition was -5.76% (inactive).

With `Cc1cc(C(=O)N2CCN(S(C)(=O)=O)CC2)sc1-c1ccccc1`, the growth inhibition was -7.32% (inactive).

For the compound `O=c1[nH]c2ccccc2n1Cc1ccc(F)cc1`, the growth inhibition is -5.88% (inactive).

Regarding `COC(=O)CCc1n[nH]c(=O)[nH]c1=O`, the growth inhibition was 3.66% (inactive).

Consider `COc1ccc(C(=S)N(C)C)cc1OC`, for which the growth inhibition is 11.9% (inactive).

Take `CCCCn1c(CNC(=O)C(C)(C)C)nc2ccccc21`: the growth inhibition is -11.1% (inactive).

Regarding `C/C(NCCN1CCOCC1)=C(\C#N)C(N)=O`, the growth inhibition is -3.8% (inactive).

For the compound `O=C(Nc1ccc(Br)cc1F)C1CCCN(S(=O)(=O)c2cnc[nH]2)C1` (stereo not drawn), the growth inhibition was 2.29% (inactive).

Turning to `CCN1CCN(C(=O)Cn2ncc3c2-c2ccccc2OC3)CC1`, the growth inhibition was 0.755% (inactive).

Consider `CC1CCc2nn(CC(=O)N3CCCCCC3)cc2C1` (stereo not drawn), for which the growth inhibition is -3.02% (inactive).

For the compound `Nc1nnc(N2CCc3ccccc32)s1`, the growth inhibition was -1.08% (inactive).

`COc1ccc(-c2nnc(SCC(=O)Nc3cc(F)ccc3C)o2)cc1`: the growth inhibition is -4.83% (inactive).

Regarding `CCc1nnc(NC(=O)CSc2nc3c(c(=O)n2CC)SC(C)C3)s1` (stereo not drawn), the growth inhibition was 3.12% (inactive).

Take `O=C(O)CCc1nnc2n(Cc3ccc(F)cc3)c(=O)c3ccccc3n12`: the growth inhibition was -4.64% (inactive).

For `CC(=O)NCCc1cc2ccc(C)c(C)c2[nH]c1=O`, the growth inhibition was -14.9% (inactive).

Regarding `O=C(Cn1c(=O)oc2cc(S(=O)(=O)N3CCCC3)ccc21)N1CCN(c2ccccn2)CC1`, the growth inhibition was 4.62% (inactive).

Regarding `COc1ccc(-c2cn3c(C)c(C(=O)NC(C)(C)C)sc3n2)cc1`, the growth inhibition was -8.09% (inactive).
